Test system: not listed separately
Assay: Antiprion activity against PrPsc infected in mouse SMB.s15 cells assessed as complete clearance of PrPSc after 5 days by dot blot analysis
Assay type: cell-based
Conditions: SMB.s15, 120 h
How it was run: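 SMB.s15 cells (scrapie-infected, mesodermal origin) in Medium 199 with 10% newborn calf and 5% fetal calf serum, seeded at 12,000 cells/well, 24 h attachment. Compound added from DMSO stock via HBSS dilution, 5 days at 37 °C. Lysates dot-blotted, proteinase K digestion (1 h, 37 °C), guanidine thiocyanate, anti-PrP 6H4 mAb, ECL. Triplicate, PrPSc relative to DMSO-only control.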

Row | Compound | EC50
1 | COc1ccc(NC(=O)C(=O)c2c[nH]c3cc(Cl)ccc23)cc1 | 9.9 nM
2 | Cc1ccc(NC(=O)C(=O)c2c[nH]c3cc(C)ccc23)cc1 | 51 nM
3 | COc1ccc(NC(=O)C(=O)c2c[nH]c3cc(F)ccc23)cc1 | 13 nM
4 | COc1ccc(NC(=O)C(=O)c2c[nH]c3cc(C)ccc23)cc1 | 12 nM
5 | Cc1ccc2[nH]cc(C(=O)C(=O)Nc3ccc(N4CCOCC4)cc3)c2c1 | 83 nM
6 | COc1ccc(NC(=O)C(=O)c2c[nH]c3ccccc23)cc1 | 11 nM
7 | Cc1ccc(NC(=O)C(=O)c2c[nH]c3ccc(C)cc23)cc1 | 900 nM
8 | O=C(Nc1ccc(N2CCOCC2)cc1)C(=O)c1c[nH]c2ccc(Cl)cc12 | 69 nM
9 | COc1ccc(NC(=O)C(=O)c2c[nH]c3cc(C(C)C)ccc23)cc1 | 330 nM
10 | Cc1ccc(NC(=O)C(=O)c2c[nH]c3cc([N+](=O)[O-])ccc23)cc1 | 35 nM
11 | Cc1ccc(NC(=O)C(=O)c2c[nH]c3c(C)cccc23)cc1 | 1400 nM
12 | O=C(Nc1ccc(-n2cccn2)cc1)C(=O)c1c[nH]c2cc(Cl)ccc12 | 6.1 nM
13 | Cc1ccc2c(C(=O)C(=O)Nc3ccc(N4CCOCC4)cc3)c[nH]c2c1 | 3.1 nM
14 | COc1ccc(NC(=O)C(=O)c2c[nH]c3cc(C#N)ccc23)cc1 | 2.2 nM

Species: Danio rerio
Assay: Toxicity in zebrafish assessed as otic capsule deformities at 5 uM treated at 48 hrs post-fertilization measured after 3 days by acridine orange staining method
Assay type: organism-based
Conditions: in vivo, 72 h
How it was run: (§1)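 Zebrafish larvae dosed at 5 uM from 48 hpf for three days (28 °C, E3 medium, 1% DMSO). Stained with acridine orange at 1 mg/mL in E3 for 30 min, then washed 3 × 10 min. Anesthetized with tricaine, mounted in 1% low-melt agarose with tricaine, and examined by microscopy for apoptosis and deformities.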

Row | Compound | Activity
15 | Cc1ccc2c(C(=O)C(=O)Nc3ccc(N4CCOCC4)cc3)c[nH]c2c1 | Non-toxic
16 | COc1ccc(NC(=O)C(=O)c2c[nH]c3cc(C#N)ccc23)cc1 | Non-toxic

Species: Danio rerio
Assay: Toxicity in zebrafish assessed as induction of apoptosis at 5 uM treated at 48 hrs post-fertilization measured after 3 days by acridine orange staining method
Assay type: organism-based
Conditions: in vivo, 72 h
How it was run: as §1

Row | Compound | Activity
17 | Cc1ccc2c(C(=O)C(=O)Nc3ccc(N4CCOCC4)cc3)c[nH]c2c1 | Non-toxic
18 | COc1ccc(NC(=O)C(=O)c2c[nH]c3cc(C#N)ccc23)cc1 | Non-toxic

Test system: not listed separately
Assay: Antiprion activity against PrPsc infected in mouse ScN2a cells assessed as complete clearance of PrPSc after 5 days by ELISA
Assay type: cell-based
Conditions: 120 h
How it was run: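 ScN2a cells (N2a infected with RML prion strain) seeded at 4×10^5 cells/well in MEM with 10% FBS, GlutaMax, geneticin. Compound added 4 h after seeding, 0.5% final DMSO, 5 days at 37 °C. Lysates captured on D18 Fab-coated ELISA plates overnight at 4 °C, HRP-D13 detection, ABTS, absorbance at 405 nm. Dose-response curves from three independent experiments.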

Row | Compound | EC50
19 | COc1ccc(NC(=O)C(=O)c2c[nH]c3ccccc23)cc1 | 91 nM
20 | O=C(Nc1ccc(-n2cccn2)cc1)C(=O)c1c[nH]c2cc(Cl)ccc12 | 175 nM
21 | COc1ccc(NC(=O)C(=O)c2c[nH]c3cc(C#N)ccc23)cc1 | 11 nM

Species: Danio rerio
Assay: Toxicity in zebrafish assessed as yolk deformities at 5 uM treated at 48 hrs post-fertilization measured after 3 days by acridine orange staining method
Assay type: organism-based
Conditions: in vivo, 72 h
How it was run: as §1

Row | Compound | Activity
22 | Cc1ccc2c(C(=O)C(=O)Nc3ccc(N4CCOCC4)cc3)c[nH]c2c1 | Non-toxic
23 | COc1ccc(NC(=O)C(=O)c2c[nH]c3cc(C#N)ccc23)cc1 | Non-toxic

Species: Danio rerio
Assay: Toxicity in zebrafish assessed as swim bladder deformities at 5 uM treated at 48 hrs post-fertilization measured after 3 days by acridine orange staining method
Assay type: organism-based
Conditions: in vivo, 72 h
How it was run: as §1

Row | Compound | Activity
24 | Cc1ccc2c(C(=O)C(=O)Nc3ccc(N4CCOCC4)cc3)c[nH]c2c1 | Non-toxic
25 | COc1ccc(NC(=O)C(=O)c2c[nH]c3cc(C#N)ccc23)cc1 | Non-toxic

Test system: ScN2a
Assay: Cytotoxicity against mouse ScN2a cells up to 32 uM
Assay type: cell-based
Conditions: not given
How it was run: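 ScN2a cells seeded separately in 96-well plates. Calcein cell viability assay run in parallel with the ELISA screen, up to 32 uM maximum.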

Row | Compound | Activity
26 | COc1ccc(NC(=O)C(=O)c2c[nH]c3cc(Cl)ccc23)cc1 | Non-toxic
27 | Cc1ccc(NC(=O)C(=O)c2c[nH]c3cc(C)ccc23)cc1 | Non-toxic
28 | COc1ccc(NC(=O)C(=O)c2c[nH]c3cc(F)ccc23)cc1 | Non-toxic
29 | COc1ccc(NC(=O)C(=O)c2c[nH]c3cc(C)ccc23)cc1 | Non-toxic
30 | Cc1ccc2[nH]cc(C(=O)C(=O)Nc3ccc(N4CCOCC4)cc3)c2c1 | Non-toxic
31 | COc1ccc(NC(=O)C(=O)c2c[nH]c3ccccc23)cc1 | Non-toxic
32 | Cc1ccc(NC(=O)C(=O)c2c[nH]c3ccc(C)cc23)cc1 | Non-toxic
33 | O=C(Nc1ccc(N2CCOCC2)cc1)C(=O)c1c[nH]c2ccc(Cl)cc12 | Non-toxic
34 | COc1ccc(NC(=O)C(=O)c2c[nH]c3cc(C(C)C)ccc23)cc1 | Non-toxic
35 | Cc1ccc(NC(=O)C(=O)c2c[nH]c3cc([N+](=O)[O-])ccc23)cc1 | Non-toxic
36 | Cc1ccc(NC(=O)C(=O)c2c[nH]c3c(C)cccc23)cc1 | Non-toxic
37 | O=C(Nc1ccc(-n2cccn2)cc1)C(=O)c1c[nH]c2cc(Cl)ccc12 | Non-toxic
38 | Cc1ccc2c(C(=O)C(=O)Nc3ccc(N4CCOCC4)cc3)c[nH]c2c1 | Non-toxic
39 | COc1ccc(NC(=O)C(=O)c2c[nH]c3cc(C#N)ccc23)cc1 | Non-toxic

Test system: not listed separately
Assay: Metabolic stability in mouse liver microsomes assessed as compound remaining after 30 mins by HPLC analysis
Assay type: ADME, Microsome
Conditions: read-out: Stability
How it was run: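 Mouse liver microsomes (0.5 mg/mL stock) in 0.2 M potassium phosphate pH 7.0 with DL-isocitrate, MgCl2 and isocitrate dehydrogenase. Preincubated 5 min at 37 °C, then started with NADPH. Sampled at t=0 and after 30 min at 37 °C, quenched in ice-cold acetonitrile with internal standard. Analysed by C18 HPLC, UV at 267 nm, in triplicate.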

Row | Compound | remaining at 0.5 h
40 | COc1ccc(NC(=O)C(=O)c2c[nH]c3cc(Cl)ccc23)cc1 | 87.3%
41 | Cc1ccc(NC(=O)C(=O)c2c[nH]c3cc(C)ccc23)cc1 | 90.2%
42 | COc1ccc(NC(=O)C(=O)c2c[nH]c3cc(F)ccc23)cc1 | 74.6%
43 | COc1ccc(NC(=O)C(=O)c2c[nH]c3cc(C)ccc23)cc1 | 89.1%
44 | COc1ccc(NC(=O)C(=O)c2c[nH]c3ccccc23)cc1 | 67.9%
45 | COc1ccc(NC(=O)C(=O)c2c[nH]c3cc(C(C)C)ccc23)cc1 | 86.2%
46 | Cc1ccc(NC(=O)C(=O)c2c[nH]c3cc([N+](=O)[O-])ccc23)cc1 | 84.8%
47 | O=C(Nc1ccc(-n2cccn2)cc1)C(=O)c1c[nH]c2cc(Cl)ccc12 | 96.7%
48 | COc1ccc(NC(=O)C(=O)c2c[nH]c3cc(C#N)ccc23)cc1 | 87.5%

Test system: not listed separately
Assay: Toxicity in zebrafish assessed as mortality rate at 5 uM measured after 72 hrs
Assay type: organism-based, Danio rerio
Conditions: in vivo, read-out: Activity
How it was run: (§2)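 AB wild-type zebrafish embryos dechorionated with pronase at 48 hpf, 3 per well in methylene blue-free E3 medium. Dosed at 5 uM from 10 mM DMSO stocks (1% v/v DMSO). Kept at 28 °C for 72 h without food; survival scored at day 5 versus vehicle controls. Two experiments, each in triplicate.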

Row | Compound | mortality at 72 h, 5 µM
49 | Cc1ccc(NC(=O)C(=O)c2c[nH]c3cc(C)ccc23)cc1 | 20%
50 | Cc1ccc2[nH]cc(C(=O)C(=O)Nc3ccc(N4CCOCC4)cc3)c2c1 | 20%
51 | COc1ccc(NC(=O)C(=O)c2c[nH]c3ccccc23)cc1 | 20%
52 | Cc1ccc(NC(=O)C(=O)c2c[nH]c3ccc(C)cc23)cc1 | 20%
53 | O=C(Nc1ccc(N2CCOCC2)cc1)C(=O)c1c[nH]c2ccc(Cl)cc12 | 20%
54 | Cc1ccc(NC(=O)C(=O)c2c[nH]c3cc([N+](=O)[O-])ccc23)cc1 | 20%
55 | Cc1ccc(NC(=O)C(=O)c2c[nH]c3c(C)cccc23)cc1 | 20%
56 | Cc1ccc2c(C(=O)C(=O)Nc3ccc(N4CCOCC4)cc3)c[nH]c2c1 | 20%

Species: Danio rerio
Assay: (§3) Toxicity in zebrafish assessed as organism survival at 5 uM treated at 48 hrs post-fertilization measured after 3 days
Assay type: organism-based
Conditions: in vivo, 72 h, 5 µM
How it was run: as §2

Row | Compound | Activity
57 | COc1ccc(NC(=O)C(=O)c2c[nH]c3cc(Cl)ccc23)cc1 | Toxic
58 | Cc1ccc2[nH]cc(C(=O)C(=O)Nc3ccc(N4CCOCC4)cc3)c2c1 | Toxic
59 | Cc1ccc(NC(=O)C(=O)c2c[nH]c3ccc(C)cc23)cc1 | Toxic
60 | O=C(Nc1ccc(N2CCOCC2)cc1)C(=O)c1c[nH]c2ccc(Cl)cc12 | Toxic
61 | Cc1ccc(NC(=O)C(=O)c2c[nH]c3c(C)cccc23)cc1 | Toxic

Test system: not listed separately
Assay: as §3
Assay type: organism-based, Danio rerio
Conditions: in vivo
How it was run: as §2

Row | Compound | survival at 72 h, 5 µM
62 | Cc1ccc(NC(=O)C(=O)c2c[nH]c3cc(C)ccc23)cc1 | 100%
63 | COc1ccc(NC(=O)C(=O)c2c[nH]c3cc(F)ccc23)cc1 | 100%
64 | COc1ccc(NC(=O)C(=O)c2c[nH]c3cc(C)ccc23)cc1 | 100%
65 | COc1ccc(NC(=O)C(=O)c2c[nH]c3ccccc23)cc1 | 100%
66 | COc1ccc(NC(=O)C(=O)c2c[nH]c3cc(C(C)C)ccc23)cc1 | 100%
67 | Cc1ccc(NC(=O)C(=O)c2c[nH]c3cc([N+](=O)[O-])ccc23)cc1 | 100%
68 | O=C(Nc1ccc(-n2cccn2)cc1)C(=O)c1c[nH]c2cc(Cl)ccc12 | 100%
69 | Cc1ccc2c(C(=O)C(=O)Nc3ccc(N4CCOCC4)cc3)c[nH]c2c1 | 100%
70 | COc1ccc(NC(=O)C(=O)c2c[nH]c3cc(C#N)ccc23)cc1 | 100%

Test system: not listed separately
Assay: Cytotoxicity against mouse SMB.s15 cells at 20 uM after 5 days by MTT assay
Assay type: cell-based
Conditions: smb.s15, 120 h
How it was run: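 SMB.s15 cells at 12,000 cells/well, exposed to compound for 5 days at 37 °C (DMSO stock diluted via HBSS into medium). Viability measured by MTT assay per the reagent's standard protocol.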

Row | Compound | Activity
71 | COc1ccc(NC(=O)C(=O)c2c[nH]c3cc(Cl)ccc23)cc1 | Non-toxic
72 | Cc1ccc(NC(=O)C(=O)c2c[nH]c3cc(C)ccc23)cc1 | Non-toxic
73 | COc1ccc(NC(=O)C(=O)c2c[nH]c3cc(F)ccc23)cc1 | Non-toxic
74 | COc1ccc(NC(=O)C(=O)c2c[nH]c3cc(C)ccc23)cc1 | Non-toxic
75 | Cc1ccc2[nH]cc(C(=O)C(=O)Nc3ccc(N4CCOCC4)cc3)c2c1 | Non-toxic
76 | COc1ccc(NC(=O)C(=O)c2c[nH]c3ccccc23)cc1 | Non-toxic
77 | Cc1ccc(NC(=O)C(=O)c2c[nH]c3ccc(C)cc23)cc1 | Non-toxic
78 | O=C(Nc1ccc(N2CCOCC2)cc1)C(=O)c1c[nH]c2ccc(Cl)cc12 | Non-toxic
79 | COc1ccc(NC(=O)C(=O)c2c[nH]c3cc(C(C)C)ccc23)cc1 | Non-toxic
80 | Cc1ccc(NC(=O)C(=O)c2c[nH]c3cc([N+](=O)[O-])ccc23)cc1 | Non-toxic
81 | Cc1ccc(NC(=O)C(=O)c2c[nH]c3c(C)cccc23)cc1 | Non-toxic
82 | O=C(Nc1ccc(-n2cccn2)cc1)C(=O)c1c[nH]c2cc(Cl)ccc12 | Non-toxic
83 | Cc1ccc2c(C(=O)C(=O)Nc3ccc(N4CCOCC4)cc3)c[nH]c2c1 | Non-toxic
84 | COc1ccc(NC(=O)C(=O)c2c[nH]c3cc(C#N)ccc23)cc1 | Non-toxic
